For 30 molecules, IC50 results are on record in ChEMBL document CHEMBL1212856, “Anti-Plasmodium activity of imidazolium and triazolium salts” (Bioorg Med Chem, 2010).

SMILES strings stand for the structures.

Assay [1] deals with CHO. In words: Cytotoxicity against CHO cells after 48 hrs by MTT assay. The class given is cell-based. Particulars: Cricetulus griseus. Summed up: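 CHO cells in RPMI-1640 with 10% fetal calf serum, 25 mM HEPES and gentamicin, grown to 50% confluency before dosing. Dilution series made from a 10 mg/mL DMSO stock, with DMSO-alone controls. After 48 h the medium was replaced with […] for 30 min.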
(Formazan colour is commonly taken as a measure of viable cells.)

For assay [2], the system named is Plasmodium falciparum. In words: Antiplasmodial activity against Plasmodium falciparum 3D7 after 72 by LDH assay. The format is functional, organism-based. Put shortly:
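Non-synchronous chloroquine-sensitive P. falciparum culture at 2% hematocrit and 2% parasitemia, in RPMI-10Pf with twofold serial compound dilutions from a 10 mg/mL DMSO stock. Incubated 72 h at 37 °C under 95% N₂, 3% CO₂, 2% O₂. Resuspended samples went into parasite-specific LDH mix, read at 595 nm after 1 h. IC50 by non-linear regression; mean ± standard error of four independent determinations.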

One may read the IC50 as the concentration that inhibits the measured activity by half. Regarding `C[n+]1c(-c2ccccc2)nn(Cc2ccc(Br)cc2)c1-c1ccccc1`, the concentration for half-maximal inhibition (IC50) in assay [1] stood at 33 µM; in assay [2], 1.68 µM. In assay [2], `Brc1ccccc1Cn1cc[n+](Cc2ccccc2Br)c1` displayed an IC50 of 1.4 µM.

As for `C[n+]1cn(CC(=O)CCc2ccccc2)nc1-c1ccccc1`, the results for the half-maximal inhibitory concentration (IC50) in assay [1] and in assay [2] were 237 µM and 3.4 µM, respectively. With `Clc1ccc(Cn2cc[n+](Cc3ccc(Cl)cc3)c2)cc1`, the IC50 in assay [2] stood at 9 µM.

As for `C[n+]1c(-c2ccccc2)nn(CC(=O)CCc2ccccc2)c1-c1ccccc1`, the IC50 was 143 µM in assay [1] and 0.1 µM in assay [2]. `c1ccc(Cn2cc[n+](Cc3ccc4ccccc4c3)c2)cc1` yielded a half-inhibitory concentration (IC50) in assay [2] of 0.9 µM. Take `O=C(Cn1c[n+](Cc2ccccc2)cn1)c1ccccc1`: the half-maximal inhibitory concentration (IC50) worked out at 261 µM in assay [1] and 73 µM in assay [2].

Regarding `CSc1nn(-c2ccccc2)c[n+]1-c1ccccc1`, the results for the 50% inhibitory concentration (IC50) in assay [1] and in assay [2] were 224 µM and 69 µM, respectively.

With `Ic1ccc(Cn2cc[n+](Cc3ccc(I)cc3)c2)cc1`, the IC50 stood at 33 µM in assay [1] and 0.35 µM in assay [2]. For the molecule `Clc1cccc(Cn2cc[n+](Cc3cccc(Cl)c3)c2)c1`, it took 3.3 µM to reach half-maximal inhibition in assay [2] (IC50).

For the molecule `Fc1ccc(Cn2cc[n+](Cc3ccc(F)cc3)c2)cc1`, the half-inhibitory concentration (IC50) in assay [1] was 56 µM; in assay [2], 17 µM. Taken in the same sequence, the figures for `c1c[nH]cn1` [IMIDAZOLE] were 3680 µM and 368 µM. On to `O=C(Cn1cncn1)c1ccccc1`, for which the IC50 was found to be 334 µM in assay [1] and 894 µM in assay [2].

For the molecule `c1ccc2cc(Cn3cc[n+](Cc4ccc5ccccc5c4)c3)ccc2c1`, the IC50 in assay [1] was 27 µM; in assay [2], 0.9 µM. Turning to `c1ccc(Cn2cc[n+](Cc3ccccc3)c2)cc1`, the IC50 in assay [2] was found to be 16 µM. With `O=C(Cn1cc[n+](CC(=O)c2ccc(Cl)cc2)c1)c1ccc(Cl)cc1`, the figures for the concentration for half-maximal inhibition (IC50) in assay [1] and in assay [2] were 53 µM and 2.6 µM, respectively. With `C[n+]1c(-c2ccccc2)nn(Cc2ccccc2)c1-c1ccccc1`, the IC50 came to 87 µM in assay [1] and 7.8 µM in assay [2]. Turning to `Clc1ccccc1Cn1cc[n+](Cc2ccccc2Cl)c1`, inhibition in assay [2] was half-maximal at 2 µM (IC50). For the molecule `c1nc[nH]n1` [1,2,4-TRIAZOLE], the IC50 in assay [1] came out at 1270 µM; in assay [2], 2900 µM. For the molecule `O=C(Cn1cc[n+](CC(=O)c2ccc(Cc3ccccc3)cc2)c1)c1ccc(Cc2ccccc2)cc1`, the figures for the IC50 in assay [1] and in assay [2] were 4.3 µM and 0.5 µM, respectively.

As for `Brc1ccc(Cn2cc[n+](Cc3ccc(Br)cc3)c2)cc1`, the IC50 in assay [1] is 172 µM; in assay [2], 0.7 µM.

In assay [2], `Brc1ccc(C[n+]2ccn(Cc3ccccc3)c2)cc1` yielded an IC50 of 2.9 µM. In assay [2], `Brc1cccc(Cn2cc[n+](Cc3cccc(Br)c3)c2)c1` gave an IC50 of 1.05 µM. `COc1ccc(Cn2cc[n+](Cc3ccc(OC)cc3)c2)cc1`: the IC50 turned out to be 30.6 µM in assay [1] and 5 µM in assay [2]. `O=[N+]([O-])c1ccc(Cn2cc[n+](Cc3ccc([N+](=O)[O-])cc3)c2)cc1` registered an IC50 in assay [2] of 9 µM. Turning to `CSc1nn(-c2ccccc2)c(C)[n+]1-c1ccccc1`, the figures for the IC50 in assay [1] and in assay [2] were 307 µM and 3.1 µM, respectively.

Turning to `Fc1c(F)c(F)c(-n2c[n+]3c(n2)CCC3)c(F)c1F`, the IC50 is 303 µM in assay [1] and 89 µM in assay [2]. Take `Brc1ccc(Cn2cc[n+](Cc3ccc4ccccc4c3)c2)cc1`: the IC50 in assay [1] came out at 27 µM; in assay [2] it was 0.73 µM. In the case of `c1ccc(Cn2c[n+](Cc3ccccc3)cn2)cc1`, the IC50 stood at 74 µM in assay [1] and 100 µM in assay [2].

For `O=C(Cn1c[n+](CC(=O)c2ccc(Br)cc2)cn1)c1ccc(Br)cc1`, the IC50 in assay [1] came out at 20.9 µM; in assay [2], 10.9 µM.
